In assay [1] the target is T1, Cholecystokinin receptor type A (Rattus norvegicus, UniProt P30551).
T1 sequence (P30551 whole entry): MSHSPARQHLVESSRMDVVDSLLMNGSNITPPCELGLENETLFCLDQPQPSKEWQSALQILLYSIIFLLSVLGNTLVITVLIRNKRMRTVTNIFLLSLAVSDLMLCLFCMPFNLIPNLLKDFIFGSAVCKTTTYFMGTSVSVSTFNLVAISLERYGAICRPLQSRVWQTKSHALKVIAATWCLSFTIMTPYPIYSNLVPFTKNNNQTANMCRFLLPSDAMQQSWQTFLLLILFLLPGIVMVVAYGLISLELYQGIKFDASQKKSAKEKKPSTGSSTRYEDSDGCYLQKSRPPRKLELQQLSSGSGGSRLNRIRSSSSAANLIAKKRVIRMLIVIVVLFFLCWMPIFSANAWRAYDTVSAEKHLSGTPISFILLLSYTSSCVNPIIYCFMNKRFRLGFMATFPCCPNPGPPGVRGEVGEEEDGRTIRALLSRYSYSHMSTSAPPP
Briefly: Inhibition of [3H]pCCK-8 specific binding to cholecystokinin type A receptor in rat pancreas. A digest of the protocol: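 Rat pancreas homogenized in Pipes-HCl pH 6.5 with 30 mM MgCl2, centrifuged twice at 50 000g, 10 min, 4 °C. Membranes (0.2 mg protein/tube) incubated with 0.5 nM [3H]pCCK-8, 30 mM MgCl2, bacitracin and SBTI (0.2 mg/mL each), 120 min, 25 °C. Seven test concentrations in triplicate, at least three experiments.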

The target of assay [2] is T2, Gastrin/cholecystokinin type B receptor (Rattus norvegicus, UniProt P30553).
T2 sequence (P30553 whole entry): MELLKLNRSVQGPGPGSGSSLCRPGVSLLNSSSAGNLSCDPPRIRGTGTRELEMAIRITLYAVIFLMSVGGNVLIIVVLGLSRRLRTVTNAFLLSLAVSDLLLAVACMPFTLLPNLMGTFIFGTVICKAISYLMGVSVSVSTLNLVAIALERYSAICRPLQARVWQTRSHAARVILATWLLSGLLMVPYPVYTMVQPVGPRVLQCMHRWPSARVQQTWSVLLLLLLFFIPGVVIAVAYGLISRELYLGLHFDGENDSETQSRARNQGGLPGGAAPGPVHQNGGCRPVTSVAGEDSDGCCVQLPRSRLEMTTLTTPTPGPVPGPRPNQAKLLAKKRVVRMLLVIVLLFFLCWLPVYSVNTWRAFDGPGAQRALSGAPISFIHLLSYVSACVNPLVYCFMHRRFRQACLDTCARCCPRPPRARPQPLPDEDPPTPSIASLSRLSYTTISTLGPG
Kind of assay: Inhibition of [3H]pCCK-8 specific binding cholecystokinin type B receptor in rat cerebral cortex membranes. Format: cell membranes, Membrane. A digest of the protocol:
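Rat brain cortex homogenized in 50 mM Tris-HCl pH 7.4 with 5 mM MgCl2, centrifuged twice at 100 000g, 35 min, 4 °C. Membranes (0.45 mg protein/tube) incubated with 1 nM [3H]pCCK-8 plus bacitracin 0.2 mg/mL, 60 min, 25 °C. Seven test concentrations in triplicate, at least three experiments.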

For assay [3], the species on record is Rattus norvegicus. Kind of assay: Inhibition of amylase release stimulated by CCK-8 (0.1 nM) in dispersed pancreatic acini. Type of assay: functional. A digest of the protocol: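 Pancreatic acini prepared by collagenase digestion (two 6 min incubations, 37 °C). Acini were suspended in theophylline/BSA-containing buffer and incubated 30 min, 37 °C, under O2 with 0.1 nM CCK-8 and increasing compound concentrations. Released amylase was measured as a percentage of acinar content. IC50 came from linear regression of % inhibition. Three to six experiments in duplicate.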

SMILES strings stand for the structures.

Usually IC50 stands for the concentration at which inhibition is half-maximal. As for `CC(C)(C)OC(=O)N[C@@H](Cc1c[nH]c2ccccc12)C(=O)N[C@H]1CCCN2C(=O)N(Cc3ccccc3)C(=O)C[C@H]12`, the figures for the half-inhibitory concentration (IC50) in assay [1] and in assay [2] were 22.7 nM and 6150 nM, respectively.

Consider `CC(C)(C)OC(=O)N[C@@H](Cc1c[nH]c2ccccc12)C(=O)N[C@@H]1CCCN2C(=O)N(c3ccccc3)C(=O)C[C@@H]12`, for which the half-maximal inhibitory concentration (IC50) in assay [3] is 3.5 nM; in assay [1], 1.18 nM; in assay [2], over 10000 nM.

On to `CC(C)(C)OC(=O)N[C@@H](Cc1c[nH]c2ccccc12)C(=O)N[C@@H]1CCCN2C(=O)N(C3CCCCC3)C(=O)C[C@@H]12`, for which the values for the concentration for half-maximal inhibition (IC50) in assay [3], in assay [1] and in assay [2] were 3 nM, 0.6 nM and over 10000 nM, respectively.

For `CN(C)c1cccc(N2C(=O)C[C@@H]3[C@@H](NC(=O)[C@H](Cc4c[nH]c5ccccc45)NC(=O)OC(C)(C)C)CCCN3C2=O)c1`, the 50% inhibitory concentration (IC50) in assay [1] was over 1000 nM; in assay [2] it was over 10000 nM.

Take `CC(C)(C)OC(=O)N[C@@H](Cc1c[nH]c2ccccc12)C(=O)N[C@@H]1CCCN2C(=O)N(c3ccc([N+](=O)[O-])cc3)C(=O)C[C@@H]12`: the IC50 in assay [3] is 64 nM; in assay [1] it was 12 nM; in assay [2], over 10000 nM.

As to `CC(C)(C)OC(=O)N[C@@H](Cc1c[nH]c2ccccc12)C(=O)N[C@@H]1CCCN2C(=O)N(c3cccc([N+](=O)[O-])c3)C(=O)C[C@@H]12`, the 50% inhibitory concentration (IC50) in assay [3] is 49.5 nM; in assay [1], 44 nM; in assay [2] it was over 10000 nM.

`Cc1cccc(N2C(=O)C[C@H]3[C@H](NC(=O)[C@H](Cc4c[nH]c5ccccc45)NC(=O)OC(C)(C)C)CCCN3C2=O)c1`: the half-maximal inhibitory concentration (IC50) is 10 nM in assay [3], 3.98 nM in assay [1] and over 10000 nM in assay [2].

As to `C[C@H](c1ccccc1)N1C(=O)C[C@@H]2[C@@H](NC(=O)[C@H](Cc3c[nH]c4ccccc34)NC(=O)OC(C)(C)C)CCCN2C1=O`, the IC50 in assay [1] is over 1000 nM; in assay [2], over 10000 nM.

For the molecule `CC(C)(C)OC(=O)N[C@@H](Cc1c[nH]c2ccccc12)C(=O)N[C@H]1CCCN2C(=O)N(c3ccc([N+](=O)[O-])cc3)C(=O)C[C@H]12`, the half-maximal inhibitory concentration (IC50) in assay [1] was over 1000 nM; in assay [2] it was over 10000 nM.

Turning to `CN(C)c1cccc(N2C(=O)C[C@H]3[C@H](NC(=O)[C@H](Cc4c[nH]c5ccccc45)NC(=O)OC(C)(C)C)CCCN3C2=O)c1`, the concentration for half-maximal inhibition (IC50) is 50.8 nM in assay [1] and over 10000 nM in assay [2].

In the case of `CC(=O)Oc1cccc(N2C(=O)C[C@H]3[C@H](NC(=O)[C@H](Cc4c[nH]c5ccccc45)NC(=O)OC(C)(C)C)CCCN3C2=O)c1`, the IC50 is 70.3 nM in assay [1] and over 10000 nM in assay [2].

As to `CC(C)(C)OC(=O)N[C@@H](Cc1c[nH]c2ccccc12)C(=O)N[C@H]1CCCN2C(=O)N(C3CCCCC3)C(=O)C[C@H]12`, the IC50 in assay [3] is 287 nM; in assay [1], 165 nM; in assay [2], 7160 nM.

As for `Cc1cccc(N2C(=O)C[C@@H]3[C@@H](NC(=O)[C@H](Cc4c[nH]c5ccccc45)NC(=O)OC(C)(C)C)CCCN3C2=O)c1`, the IC50 was 100 nM in assay [1] and 1320 nM in assay [2].

For the molecule `CC(C)(C)OC(=O)N[C@@H](Cc1c[nH]c2ccccc12)C(=O)N[C@H]1CCCN2C(=O)N(c3cccc([N+](=O)[O-])c3)C(=O)C[C@H]12`, the IC50 in assay [1] is over 1000 nM; in assay [2], over 10000 nM.

Turning to `CN1C(=O)C[C@@H]2[C@@H](NC(=O)[C@H](Cc3c[nH]c4ccccc34)NC(=O)OC(C)(C)C)CCCN2C1=O`, in assay [2], the IC50 is over 10000 nM.

With `C[C@H](c1ccccc1)N1C(=O)C[C@H]2[C@H](NC(=O)[C@H](Cc3c[nH]c4ccccc34)NC(=O)OC(C)(C)C)CCCN2C1=O`, the IC50 in assay [3] is 12.6 nM; in assay [1], 15 nM; in assay [2] it was over 10000 nM.

With `Cc1ccc(N2C(=O)C[C@@H]3[C@@H](NC(=O)[C@H](Cc4c[nH]c5ccccc45)NC(=O)OC(C)(C)C)CCCN3C2=O)cc1`, the figures for the half-maximal inhibitory concentration (IC50) in assay [1] and in assay [2] were 200 nM and 2320 nM, respectively.

Regarding `CN(C)c1ccc(N2C(=O)C[C@H]3[C@H](NC(=O)[C@H](Cc4c[nH]c5ccccc45)NC(=O)OC(C)(C)C)CCCN3C2=O)cc1`, the IC50 in assay [3] is 39.8 nM; in assay [1], 4.3 nM; in assay [2] it was over 10000 nM.

For `CCOC(=O)[C@H](Cc1ccccc1)N1C(=O)C[C@H]2[C@H](NC(=O)[C@H](Cc3c[nH]c4ccccc34)NC(=O)OC(C)(C)C)CCCN2C1=O`, the IC50 in assay [1] is over 1000 nM; in assay [2], over 10000 nM.

On to `CC(C)(C)OC(=O)N[C@H](Cc1c[nH]c2ccccc12)C(=O)N[C@H]1CCCN2C(=O)N(c3cccc4ccccc34)C(=O)C[C@H]12`, for which the IC50 was over 1000 nM in assay [1] and over 10000 nM in assay [2].

As to `C[C@@H](c1ccccc1)N1C(=O)C[C@H]2[C@H](NC(=O)[C@H](Cc3c[nH]c4ccccc34)NC(=O)OC(C)(C)C)CCCN2C1=O`, the values for the concentration for half-maximal inhibition (IC50) in assay [3], in assay [1] and in assay [2] were 112 nM, 6.89 nM and over 10000 nM, respectively.

Turning to `CN(C)c1ccc(N2C(=O)C[C@@H]3[C@@H](NC(=O)[C@H](Cc4c[nH]c5ccccc45)NC(=O)OC(C)(C)C)CCCN3C2=O)cc1`, the 50% inhibitory concentration (IC50) in assay [1] is over 1000 nM; in assay [2] it was 2320 nM.

Turning to `Cc1ccccc1N1C(=O)C[C@@H]2[C@@H](NC(=O)[C@H](Cc3c[nH]c4ccccc34)NC(=O)OC(C)(C)C)CCCN2C1=O`, the IC50 was over 1000 nM in assay [1] and over 10000 nM in assay [2].

As for `CCOC(=O)[C@H](Cc1ccccc1)N1C(=O)C[C@@H]2[C@@H](NC(=O)[C@H](Cc3c[nH]c4ccccc34)NC(=O)OC(C)(C)C)CCCN2C1=O`, the 50% inhibitory concentration (IC50) in assay [1] was over 1000 nM; in assay [2], over 10000 nM.

As to `CC(C)(C)OC(=O)N[C@H](Cc1c[nH]c2ccccc12)C(=O)N[C@@H]1CCCN2C(=O)N(c3cccc4ccccc34)C(=O)C[C@@H]12`, the IC50 was 93 nM in assay [3], 15.4 nM in assay [1] and over 10000 nM in assay [2].

The molecule `CSCC[C@H](NC(=O)[C@H](Cc1ccc(O)cc1)NC(=O)[C@@H](N)CC(=O)O)C(=O)NCC(=O)N[C@@H](Cc1c[nH]c2ccccc12)C(=O)N[C@@H](CCSC)C(=O)N[C@@H](CC(=O)O)C(=O)N[C@@H](Cc1ccccc1)C(N)=O` gave an IC50 in assay [1] of 1.04 nM.

Turning to `CC(C)(C)OC(=O)N[C@@H](Cc1c[nH]c2ccccc12)C(=O)NC1CCCN2C(=O)N(c3cccc(C(=O)O)c3)C(=O)CC12` (stereo partly drawn), the half-inhibitory concentration (IC50) is over 1000 nM in assay [1] and over 10000 nM in assay [2].

For the molecule `CC(C)(C)OC(=O)N[C@@H](Cc1c[nH]c2ccccc12)C(=O)NC1CCCN2C(=O)N(C(Cc3ccccc3)C(=O)O)C(=O)CC12` (stereo partly drawn), the figures for the IC50 in assay [1] and in assay [2] were over 1000 nM and over 10000 nM, respectively.

Turning to `CC(C)(C)OC(=O)N[C@@H](Cc1c[nH]c2ccccc12)C(=O)N[C@H]1CCCN2C(=O)N(c3cccc4ccccc34)C(=O)C[C@H]12`, the values for the 50% inhibitory concentration (IC50) in assay [1] and in assay [2] were over 1000 nM and over 10000 nM, respectively.

Regarding `C[C@@H](c1ccccc1)N1C(=O)C[C@@H]2[C@@H](NC(=O)[C@H](Cc3c[nH]c4ccccc34)NC(=O)OC(C)(C)C)CCCN2C1=O`, the values for the half-maximal inhibitory concentration (IC50) in assay [1] and in assay [2] were over 1000 nM and over 10000 nM, respectively.

As to `CC(C)(C)OC(=O)N[C@@H](Cc1c[nH]c2ccccc12)C(=O)N[C@@H]1CCCN2C(=O)N(c3cccc4ccccc34)C(=O)C[C@@H]12`, the values for the half-maximal inhibitory concentration (IC50) in assay [3], in assay [1] and in assay [2] were 0.73 nM, 0.59 nM and over 10000 nM, respectively.

For `COC(=O)C(Cc1ccccc1)N1C(=O)CC2C(NC(=O)[C@H](Cc3c[nH]c4ccccc34)NC(=O)OC(C)(C)C)CCCN2C1=O` (stereo partly drawn), the IC50 in assay [1] was over 1000 nM; in assay [2] it was over 10000 nM.

Regarding `CC(C)(C)OC(=O)N[C@@H](Cc1c[nH]c2ccccc12)C(=O)NC1CCCN2C(=O)N(c3cccc(O)c3)C(=O)CC12` (stereo partly drawn), the IC50 in assay [1] was over 1000 nM; in assay [2] it was over 10000 nM.

As to `CC(C)(C)OC(=O)N[C@@H](Cc1c[nH]c2ccccc12)C(=O)N[C@H]1CCCN2C(=O)N(c3ccncc3)C(=O)C[C@H]12` (relative stereo), the half-maximal inhibitory concentration (IC50) in assay [1] is 386 nM; in assay [2], over 10000 nM.

In turn, `CC(C)(C)OC(=O)N[C@@H](Cc1c[nH]c2ccccc12)C(=O)N[C@@H]1CCCN2C(=O)N(Cc3ccccc3)C(=O)C[C@@H]12` [IQM-95333] yielded an IC50 in assay [2] of over 10000 nM.

For the origin of these results see ChEMBL document CHEMBL1134518, “5-(Tryptophyl)amino-1,3-dioxoperhydropyrido[1,2-c]pyrimidine-based potent and selective CCK(1)receptor antagonists: structure-activity relationship studies on the substituent at N2-position” (J Med Chem, 2001).
